Assay type in all cases: functional
Experiment [1] concerns Mycobacterium tuberculosis variant bovis. The experiment can be described thus: Minimum inhibitory concentration against Mycobacterium bovis. In outline:
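Alamar blue microplate assay in 7H9GC. BCG or M. avium ATCC 25291 at 2.5 × 10⁵ CFU/mL final, exposed to compound at 100, 50, 10 and 1 µg/mL in triplicate. Reagent added after 6+ days once growth controls turned pink, read after 24 h visually and by fluorescence. MIC₉₀ taken as the lowest concentration giving ~90% growth inhibition.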

Experiment [2] shares this test system. The experiment can be described thus: Inhibition of growth of Mycobacterium bovis was determined using microplate alamar blue assay at 1 ug/mL concentration with compound dissolved in DMSO. Put shortly:
(§1)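 MABA in 7H9GC medium; M. bovis BCG or M. avium ATCC 25291 frozen inocula at 2.5 × 10⁵ CFU/mL final, 100× DMSO stocks diluted into medium. Incubated 6 days, then alamar blue plus 20% Tween-80 added once bacteria-only wells turned pink, read 24 h later by fluorescence. % inhibition = […]. Triplicate wells, three experiments, mean reported.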
In general terms: Alamar Blue is a resazurin reagent that responds to reducing activity.

Experiment [3] shares this test system. The experiment can be described thus: Inhibition of growth of Mycobacterium bovis was determined using microplate alamar blue assay at 50 ug/mL concentration with compound dissolved in DMSO. In outline:
as §1

Experiment [4] has the same test system. The experiment can be described thus: Inhibition of growth of Mycobacterium bovis was determined using microplate alamar blue assay at 100 ug/mL concentration with compound dissolved in DMSO. In outline:
as §1

For experiment [5] the test system is unchanged. The experiment can be described thus: Inhibition of growth of Mycobacterium bovis was determined using microplate alamar blue assay at 10 ug/mL concentration with compound dissolved in DMSO. Put shortly:
as §1

Experiment [6] has the same test system. Briefly: Inhibition of growth of Mycobacterium bovis was determined using microplate alamar blue assay at 0.5-1 ug/mL concentration with compound dissolved in DMSO.

Each structure is given as a SMILES string. ≈ marks a conversion by molar mass, not a printed value.

For orientation: MIC90 means an inhibitory concentration at the 90% level, which refers to growth in some studies and to a panel of isolates in others. Lower therefore signals greater potency. Usually inhibition stands for the relative decrease from the control value, in per cent. Consider `CCCCCCCCCCCCC#Cc1cn([C@H]2C[C@H](O)[C@@H](CO)O2)c(=O)[nH]c1=O`, for which the MIC90 in experiment [1] turned out to be 10 µg/mL (≈ 23.8 µM). For the same molecule, the inhibition at 1 µg/mL in experiment [2] came to 33%. Also, in experiment [3], the inhibition at 50 µg/mL amounted to 90%. The inhibition at 100 µg/mL in experiment [4] came to 90%. In addition, the inhibition at 10 µg/mL in experiment [5] is 90%.
As to `CCCCCC#Cc1cn([C@H]2C[C@H](O)[C@@H](CO)O2)c(=O)[nH]c1=O`, in experiment [3], the inhibition at 50 µg/mL was found to be 60%. Further, the inhibition at 100 µg/mL in experiment [4] was 60%.
`CCCCCCCCC#Cc1cn([C@H]2C[C@H](O)[C@@H](CO)O2)c(=O)nc1N` came in with an MIC90 in experiment [1] of 50 µg/mL (≈ 138 µM). Moreover, in experiment [3], the inhibition at 50 µg/mL came out at 90%. Moreover, the inhibition at 100 µg/mL in experiment [4] was determined as 90%. Besides, in experiment [5], the inhibition at 10 µg/mL was 10%.
`CCCCCCCCC#Cc1cn([C@H]2C[C@H](O)[C@@H](CO)O2)c(=O)[nH]c1=O` had an MIC90 in experiment [1] of 100 µg/mL (≈ 274 µM). In experiment [3], the inhibition at 50 µg/mL is 50%. In experiment [4], the inhibition at 100 µg/mL came to 90%. In addition, in experiment [5], the inhibition at 10 µg/mL is 0%.
For orientation: Inhibition means the share of the control response that was lost under treatment. `CO[C@H]1/C=C/O[C@@]2(C)Oc3c(C)c(O)c4c(O)c(c(/C=N/N5CCN(C)CC5)c(O)c4c3C2=O)NC(=O)/C(C)=C\C=C\[C@H](C)[C@H](O)[C@@H](C)[C@@H](O)[C@@H](C)[C@H](OC(C)=O)[C@@H]1C` [RIFAMPIN] came in with an MIC90 in experiment [1] of 1 µg/mL (≈ 1.22 µM). In addition, in experiment [6], the Inhibition was found to be 100%.
Consider `CCCCCCCCCCC#Cc1cn([C@H]2C[C@H](O)[C@@H](CO)O2)c(=O)[nH]c1=O`, for which, in experiment [1], the MIC90 was found to be 50 µg/mL (≈ 127 µM). Moreover, the inhibition at 1 µg/mL in experiment [2] is 25%. In addition, in experiment [3], the inhibition at 50 µg/mL was 90%. Moreover, the inhibition at 100 µg/mL in experiment [4] is 90%. In addition, the inhibition at 10 µg/mL in experiment [5] was determined as 70%.
In experiment [1], `CCCCCCCCCCC#Cc1cn([C@H]2C[C@H](O)[C@@H](CO)O2)c(=O)nc1N` yielded an MIC90 of 10 µg/mL (≈ 25.5 µM). In experiment [2], the inhibition at 1 µg/mL was 25%. In addition, the inhibition at 50 µg/mL in experiment [3] stood at 90%. The inhibition at 100 µg/mL in experiment [4] worked out at 90%. In experiment [5], the inhibition at 10 µg/mL turned out to be 90%.

The record behind these values is ChEMBL document CHEMBL1140381, “Design and studies of novel 5-substituted alkynylpyrimidine nucleosides as potent inhibitors of mycobacteria” (2005).
